Results taken from ChEMBL document CHEMBL1133118 (J Med Chem, 2000).

Columns and labels:
Adenosine receptor A2a [1] = biological target: T1, Adenosine receptor A2a (Homo sapiens, UniProt P29274); assay: Displacement of [3H]-SCH- 58261 from human adenosine A2A receptor expressed in CHO cells; range 1770-2327; type: cell-based
Adenosine receptor A2b [2] = biological target: T2, Adenosine receptor A2b (Homo sapiens, UniProt P29275); assay: Displacement of [3H]DPCPX from Adenosine A2b receptor expressed in CHO cells; type: cell-based
T2 sequence (P29275 whole entry): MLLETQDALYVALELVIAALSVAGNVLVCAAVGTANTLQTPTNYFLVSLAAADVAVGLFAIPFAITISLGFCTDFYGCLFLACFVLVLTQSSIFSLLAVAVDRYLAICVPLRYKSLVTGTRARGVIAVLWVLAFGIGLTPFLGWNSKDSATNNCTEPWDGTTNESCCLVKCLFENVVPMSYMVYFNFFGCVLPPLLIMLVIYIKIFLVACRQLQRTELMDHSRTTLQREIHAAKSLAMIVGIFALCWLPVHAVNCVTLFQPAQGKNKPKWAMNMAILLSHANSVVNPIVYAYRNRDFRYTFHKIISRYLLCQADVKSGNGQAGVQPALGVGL

[3] = biological target: Adenosine receptors; A1 & A3 (Homo sapiens) (UniProt P30542+P0DMS8); assay: Ratio of binding affinity of human A1 receptor to that of human A3 receptor; type: protein assay
Method in brief: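 Ki ratio from displacement in CHO membranes, 6–8 concentrations, n=3-6, filtration counting. A1: 1 nM [3H]DPCPX, 50 μg protein, 120 min at 25 °C, nonspecific with 10 μM CHA. A3: 1 nM [3H]MRE3008-F20, 50 μg protein, Tris/10 mM MgCl2 pH 7.4, 120 min at 4 °C, nonspecific with 1 μM MRE3008-F20.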

[4] = biological target: Adenosine receptors; A2b & A3 (Homo sapiens) (UniProt P29275+P0DMS8); assay: Ratio of binding affinity of human A2B receptor to that of human A3 receptor; type: protein assay
Method in brief: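 Ki ratio, n=3-6, 6–8 concentrations. A2B in HEK-293 membranes (20 μg): 40 nM [3H]DPCPX, 50 mM Tris HCl, 10 mM MgCl2, 1 mM EDTA, 0.1 mM benzamidine pH 7.4, 2 IU/mL adenosine deaminase, 60 min at 25 °C, nonspecific with 100 μM NECA. A3 in CHO membranes (50 μg): 1 nM [3H]MRE3008-F20, 120 min at 4 °C.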

Adenosine receptor A3 [5] = biological target: T3, Adenosine receptor A3 (Homo sapiens, UniProt P0DMS8); assay: Displacement of [3H]MRE3008-F20 from human adenosine A3 receptor expressed in CHO cells; range 17-36; type: cell-based
T3 sequence (P0DMS8 whole entry): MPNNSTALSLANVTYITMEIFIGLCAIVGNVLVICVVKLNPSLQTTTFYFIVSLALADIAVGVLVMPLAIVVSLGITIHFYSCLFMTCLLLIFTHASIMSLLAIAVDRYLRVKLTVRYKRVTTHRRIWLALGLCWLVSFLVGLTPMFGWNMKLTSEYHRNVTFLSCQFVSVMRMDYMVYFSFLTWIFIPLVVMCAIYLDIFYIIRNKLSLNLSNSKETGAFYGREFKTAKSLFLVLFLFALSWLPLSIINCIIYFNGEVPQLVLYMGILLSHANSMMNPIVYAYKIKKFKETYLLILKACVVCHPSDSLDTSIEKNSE

Adenosine receptor A1 [6] = biological target: T4, Adenosine receptor A1 (Homo sapiens, UniProt P30542); assay: Displacement of [3H]DPCPX from human adenosine A1 receptor expressed in CHO cells; range 191-339; type: cell-based
T4 sequence (P30542 whole entry): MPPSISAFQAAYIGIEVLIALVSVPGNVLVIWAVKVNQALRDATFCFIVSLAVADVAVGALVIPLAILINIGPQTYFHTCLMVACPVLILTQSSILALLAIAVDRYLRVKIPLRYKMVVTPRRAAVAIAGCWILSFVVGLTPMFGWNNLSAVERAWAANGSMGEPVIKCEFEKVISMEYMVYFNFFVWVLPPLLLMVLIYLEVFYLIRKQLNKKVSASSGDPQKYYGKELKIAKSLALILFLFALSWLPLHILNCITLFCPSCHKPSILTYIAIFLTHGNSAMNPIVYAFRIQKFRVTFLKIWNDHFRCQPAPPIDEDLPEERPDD

[7] = biological target: T5, Adenosine receptor A3 (Homo sapiens) (UniProt P0DMS8); assay: Percentage of blockade by 1 uM of the inhibition by 100 nM IB-MECA-inhibited cAMP accumulation in CHO cells expressing human adenosine A3 receptor.; type: functional, cell-based
T5 sequence (whole entry): T3 sequence (P0DMS8 whole entry)
Method in brief: (§1)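 CHO cells stably expressing human A3 receptor; membranes in 50 mM Tris HCl, 10 mM MgCl2, 1 mM EDTA pH 7.4 with 5 μM GTP, 0.5 mM […] and 2.0 IU/mL adenosine deaminase. Preincubated 10 min at 37 °C, then IB-MECA (100 nM) and/or antagonist with 1 mM ATP and 10 μM forskolin for 10 min. Boiled 2 min. cAMP read by [3H]cAMP competition with adrenal binding protein.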

Adenosine receptor A3 [8] = biological target: T3, Adenosine receptor A3; assay: biochemical
Adenosine receptor A2a [9] = biological target: T1, Adenosine receptor A2a; assay: Displacement of [3H]-SCH- 58261 from human adenosine A2A receptor expressed in CHO cells; range 1220-1590; type: cell-based
Adenosine receptor A2b [10] = biological target: T2, Adenosine receptor A2b; assay: Displacement of [3H]DPCPX from Adenosine A2b receptor expressed in […]; range 226-301; type: cell-based
Adenosine receptor A1 [11] = biological target: T4, Adenosine receptor A1; assay: Displacement of [3H]DPCPX from human adenosine A1 receptor expressed in CHO cells; range 928-1297; type: cell-based
Adenosine receptor A3 [12] = biological target: T3, Adenosine receptor A3; assay: Inhibition of cAMP accumulation in CHO cells expressing human adenosine A3 receptor; range 1.7-4.2; type: functional, cell-based
[13] = biological target: T5, Adenosine receptor A3 (Homo sapiens); conditions: CHO, 1 uM
Adenosine receptor A3 [14] = biological target: T3, Adenosine receptor A3; assay: Displacement of [3H]MRE3008-F20 from human adenosine A3 receptor expressed in CHO cells; range 0.32-0.74; type: cell-based
Adenosine receptor A3 [15] = biological target: T3, Adenosine receptor A3; assay: Inhibition of cAMP accumulation in CHO cells expressing human adenosine A3 receptor; range 3.5-7.6; type: functional, cell-based
Adenosine receptor A1 [16] = biological target: T4, Adenosine receptor A1; assay: Displacement of [3H]-DPCPX from human adenosine A1 receptor expressed in CHO cells; […]; type: cell-based
Adenosine receptor A2a [17] = biological target: T1, Adenosine receptor A2a; assay: Displacement of [3H]-SCH- 58261 from human adenosine A2A receptor expressed in CHO cells; range 150-207; type: cell-based
[18] = biological target: T5, Adenosine receptor A3 (Homo sapiens); assay: Percent reversal of 100 nM IB-MECA-inhibited cAMP accumulation in CHO cells expressing human adenosine A3 receptor at 1 uM; range 73-110; type: functional, cell-based; method in brief: as §1
Adenosine receptor A2b [19] = biological target: T2, Adenosine receptor A2b; assay: Displacement of [3H]DPCPX from Adenosine A2b receptor expressed in […]; range 1770-2327; type: cell-based
Adenosine receptor A1 [20] = biological target: T4, Adenosine receptor A1; assay: Displacement of [3H]DPCPX from human adenosine A1 receptor expressed in CHO cells; range 327-462; type: cell-based
Adenosine receptor A2a [21] = biological target: T1, Adenosine receptor A2a; assay: Displacement of [3H]-SCH- 58261 from human adenosine A2A receptor expressed in CHO cells; range 3420-3788; type: cell-based
Adenosine receptor A3 [22] = biological target: T3, Adenosine receptor A3; assay: biochemical; remark: listed apart in the source
Adenosine receptor A2b [23] = biological target: T2, Adenosine receptor A2b; assay: Displacement of [3H]DPCPX from Adenosine A2b receptor expressed in […]; range 1681-1961; type: cell-based
Adenosine receptor A2b [24] = biological target: T2, Adenosine receptor A2b; assay: Displacement of [3H]DPCPX from Adenosine A2b receptor expressed in CHO cells; range 343-468; type: cell-based; conditions: in the assay text read “HEK-293 cells” for “CHO cells”
Method in brief: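 Human recombinant A2B receptor was expressed in HEK-293 cell membranes (20 μg protein). Incubated with 40 nM [3H]DPCPX in 50 mM Tris HCl, 10 mM MgCl2, 1 mM EDTA, 0.1 mM benzamidine, pH 7.4, with 2 IU/mL adenosine deaminase, at least 6–8 test concentrations, 60 min, 25 °C. Nonspecific binding was taken with 100 μM NECA; n=3-6.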

Adenosine receptor A2a [25] = biological target: T1, Adenosine receptor A2a; assay: Displacement of [3H]-SCH- 58261 from human adenosine A2A receptor expressed in CHO cells; range 36-55; type: cell-based
Method in brief: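 Membranes from CHO cells stably expressing human A2A receptor, grown in DMEM/F12 without nucleosides, resuspended in 50 mM Tris HCl, 10 mM MgCl2, pH 7.4; 50 μg protein/assay. Competition with [3H]SCH 58261 at 6–8 or more compound concentrations, 60 min at 25 °C; nonspecific binding with 50 μM NECA. Filtration on GF/B filters, scintillation counting; n=3-6.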

Adenosine receptor A3 [26] = biological target: T3, Adenosine receptor A3; assay: Displacement of [3H]MRE3008-F20 from human adenosine A3 receptor expressed in CHO cells; range 1061-1245; type: cell-based
Adenosine receptor A1 [27] = biological target: T4, Adenosine receptor A1; assay: Displacement of [3H]DPCPX from human adenosine A1 receptor expressed in CHO cells; range 134-229; type: cell-based

T1 sequence (P29274 whole entry): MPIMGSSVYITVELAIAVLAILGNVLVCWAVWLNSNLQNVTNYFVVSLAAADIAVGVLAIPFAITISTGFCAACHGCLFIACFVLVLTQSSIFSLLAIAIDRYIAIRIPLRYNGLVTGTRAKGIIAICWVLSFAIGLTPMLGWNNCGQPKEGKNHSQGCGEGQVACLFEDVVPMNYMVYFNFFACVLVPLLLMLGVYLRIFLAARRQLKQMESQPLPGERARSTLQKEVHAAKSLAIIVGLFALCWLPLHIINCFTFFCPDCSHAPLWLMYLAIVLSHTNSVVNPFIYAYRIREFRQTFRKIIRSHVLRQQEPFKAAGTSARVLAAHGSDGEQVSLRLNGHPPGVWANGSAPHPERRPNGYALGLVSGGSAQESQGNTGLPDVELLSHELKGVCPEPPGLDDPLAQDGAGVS

COc1ccc(NC(=O)Nc2nc3nn(CCc4cc(Br)c(Br)cc4Br)cc3c3nc(-c4ccco4)nn23)cc1
Ki (Adenosine receptor A2a [1]): 2030 nM
Ki (Adenosine receptor A2b [2]): > 10000 nM
Ratio [3]: 10.2
Ratio [4]: > 400
Ki (Adenosine receptor A3 [5]): 25 nM
Ki (Adenosine receptor A1 [6]): 255 nM
inhibition [7]: 50%

COc1ccc(NC(=O)Nc2nc3nn(C)cc3c3nc(-c4ccco4)nn23)cc1
Ki (Adenosine receptor A3 [8]): 0.2 nM
Ki (Adenosine receptor A2a [9]): 1390 nM
Ki (Adenosine receptor A2b [10]): 261 nM
Ratio [3]: 5480
Ratio [4]: 1300
Ki (Adenosine receptor A1 [11]): 1100 nM
IC50 (Adenosine receptor A3 [12]): 2.7 nM
inhibition [13]: 94%

C=CCn1cc2c(nc(NC(=O)Nc3ccc(OC)cc3)n3nc(-c4ccco4)nc23)n1
Ki (Adenosine receptor A3 [14]): 0.48 nM
IC50 (Adenosine receptor A3 [15]): 5.1 nM
Ki (Adenosine receptor A1 [16]): 1530 nM
Ki (Adenosine receptor A2a [17]): 176 nM
inhibition [18]: 90%
Ki (Adenosine receptor A2b [19]): 2030 nM
Ratio [3]: 3190
Ratio [4]: 4230

O=C(Nc1cccc(Cl)c1)Nc1nc2nn(CCc3cc(Br)c(Br)cc3Br)cc2c2nc(-c3ccco3)nn12
Ki (Adenosine receptor A1 [20]): 389 nM
Ratio [3]: 5.5
Ki (Adenosine receptor A2a [21]): 3600 nM
Ratio [4]: 26
Ki (Adenosine receptor A3 [22]): 71 nM
Ki (Adenosine receptor A2b [23]): 1820 nM
inhibition [7]: 32%

CC(C)(C)n1cc2c(nc(N)n3nc(-c4ccco4)nc23)n1
Ki (Adenosine receptor A2b [24]): 400 nM
Ki (Adenosine receptor A2a [25]): 45 nM
Ki (Adenosine receptor A3 [26]): 1150 nM
Ratio [3]: 0.15
Ratio [4]: 0.35
Ki (Adenosine receptor A1 [27]): 175 nM
inhibition [7]: 9%
